Experiments:
[1] = reference compounds of the solubility assay; cited from earlier work
[2] = Metabolic stability in human liver microsomes; format: in vitro ADME
Method in brief: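 Test compound (10 μM) preincubated 5 min at 37 °C with HLM (1 mg/mL) in 0.1 M phosphate buffer pH 7.4, then started with 2 mM NADPH under shaking at 37 °C. Samples at 0, 10, 20, 40 and 60 min quenched in cold acetonitrile with labetalol internal standard and centrifuged. Unchanged substrate and metabolites tracked; t1/2 and CLint from kinetic analysis.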

Row | SMILES | equilibrium solubility of reference compounds [1] [µM] | intrinsic clearance ([2]; HLM, kinetic analysis in WebMetabase) [μL/min∗ mgprot] | half-life at 10 μM ([2]; human, liver microsomes, pH 7.4) [min]
1 | C[C@H]1O[C@@H](O[C@H]2[C@@H](O)C[C@H](O[C@H]3[C@@H](O)C[C@H](O[C@H]4CC[C@@]5(C)[C@H](CC[C@@H]6[C@@H]5C[C@@H](O)[C@]5(C)[C@@H](C7=CC(=O)OC7)CC[C@]65O)C4)O[C@@H]3C)O[C@@H]2C)C[C@H](O)[C@@H]1O [Digossin] | 84.0 | – | –
2 | Cc1cc(-c2ccccc2)nc2nc(C(=O)Nc3ccccc3C(N)=O)nn12 [Compound 23] | – | 4.18 | 166
